Measurements reported in ChEMBL document CHEMBL3091351, “The 3,7-diazabicyclo[3.3.1]nonane scaffold for subtype selective nicotinic acetylcholine receptor (nAChR) ligands. Part 1: the influence of different hydrogen bond acceptor systems on alkyl and (hetero)aryl substituents” (Bioorg Med Chem, 2013).
Active and inactive are the calls of the source. No cut-off for these calls is given here.

Legend:
[1] = molecular target: T1, Neuronal acetylcholine receptor; alpha3/beta4 (Homo sapiens) (UniProt P30926+P32297); test: Agonist activity at human alpha3beta4 nAChR expressed in Xenopus laevis oocytes at 1 uM incubated for 8 secs followed by compound washout for 241 secs by Two-electrode voltage clamp assay; format: cell-based
Method in brief: (§1)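 Stage V oocytes, defolliculated with collagenase, injected with 5–20 ng subunit cRNA and recorded 1–7 days later. Two-electrode clamp at −60 mV in Ringer's with 1 µM atropine, pH 7.2. Perfusion 2 ml/min for α7, 4 ml/min for the others. Test applications were bracketed by ACh controls (30 µM α1β1εδ, 60 µM α7, 100 µM α3β4, 30 µM α4β2).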

[2] = molecular target: Neuronal acetylcholine receptor subunit alpha-7 (Homo sapiens) (UniProt P36544); test: Agonist activity at human alpha7 nAChR expressed in Xenopus laevis oocytes at 1 uM incubated for 12 secs followed by compound washout for 181 secs by Two-electrode voltage clamp assay; format: cell-based; method in brief: as §1
[3] = molecular target: T2, Nicotinic acetylcholine receptor alpha1/beta1/epsilon/delta (Mus musculus) (UniProt P04756+P09690+P02716+P20782); test: Agonist activity at mouse alpha1beta1epsilondelta nAChR expressed in Xenopus laevis oocytes at 1 uM incubated for 8 secs followed by compound washout for 241 secs by Two-electrode voltage clamp assay; format: cell-based; method in brief: as §1
[4] = molecular target: T3, Neuronal acetylcholine receptor; alpha4/beta2 (Homo sapiens, UniProt P17787+P43681); test: Agonist activity at human alpha4beta2 nAChR expressed in Xenopus laevis oocytes at 1 uM incubated for 8 secs followed by compound washout for 241 secs by Two-electrode voltage clamp assay; format: cell-based; method in brief: as §1
[5] = molecular target: T1, Neuronal acetylcholine receptor; alpha3/beta4 (Homo sapiens); test: Agonist activity at human alpha3beta4 nAChR expressed in Xenopus laevis oocytes at 10 uM incubated for 8 secs followed by compound washout for 241 secs by Two-electrode voltage clamp assay; format: cell-based; method in brief: as §1
[6] = molecular target: Neuronal acetylcholine receptor subunit alpha-7 (Homo sapiens) (UniProt P36544); test: Agonist activity at human alpha7 nAChR expressed in Xenopus laevis oocytes at 10 uM incubated for 12 secs followed by compound washout for 181 secs by Two-electrode voltage clamp assay; format: cell-based; method in brief: as §1
[7] = Displacement of [3H]epibatidine from (alpha1)2beta1gammadelta nAChR in Torpedo californica electroplax after 90 mins by liquid scintillation counting analysis; set-up: species or system Tetronarce californica
Method in brief: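 Torpedo californica electroplax membranes (60–70 µg) incubated with (±)-[3H]epibatidine and 6–9 test concentrations in HSS buffer, 90 min at 22 °C. 300 µM (−)-nicotine defined non-specific binding. PEI-presoaked glass fibre filtration, scintillation counting; duplicate to quadruplicate, 2–10 independent experiments.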

[8] = molecular target: T4, Neuronal acetylcholine receptor subunit alpha-7 (Rattus norvegicus, UniProt Q05941); test: Displacement of [3H]methyllycaconitine from alpha7 nAChR in Sprague-Dawley rat forebrain P2 fraction after 90 mins by liquid scintillation counting analysis
[9] = Displacement of [3H]epibatidine from alpha3beta4 nAChR in calf adrenal membranes fraction after 90 mins by liquid scintillation counting analysis; format: cell membranes, Bos taurus
Method in brief: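 Calf adrenal membranes (60–70 µg) in HSS buffer with 0.5 nM (±)-[3H]epibatidine, 6–9 test concentrations, 90 min at 22 °C. Non-specific binding with 300 µM (−)-nicotine. PEI-presoaked glass fibre filtration, liquid scintillation read-out; duplicate to quadruplicate, 2–10 independent experiments.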

[10] = molecular target: T5, Neuronal acetylcholine receptor; alpha4/beta2 (Rattus norvegicus, UniProt P09483+P12390); test: Displacement of [3H]epibatidine from alpha4beta2 nAChR in Sprague-Dawley rat forebrain P2 fraction after 90 mins by liquid scintillation counting analysis
Method in brief: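 Rat forebrain P2 membranes (60 µg protein) in HSS buffer with 0.5 nM (±)-[3H]epibatidine and 6–9 test concentrations. Incubated 90 min at 22 °C; non-specific binding defined with 300 µM (−)-nicotine. Filtered through PEI-presoaked glass fibre filters and counted by liquid scintillation. Run in duplicate to quadruplicate, with 2–10 independent experiments.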

[11] = molecular target: T4, Neuronal acetylcholine receptor subunit alpha-7; test: Displacement of [3H]methyllycaconitine from alpha7 nAChR in Sprague-Dawley rat brain membrane fraction after 2 hrs by liquid scintillation counting analysis; format: cell membranes
Method in brief: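 Competition binding on rat forebrain P2 membranes (60–70 µg protein) with [3H]MLA across 6–9 test concentrations. Incubation 120 min at 22 °C; 1 µM MLA defined non-specific binding. Samples filtered on PEI-presoaked glass fibre, scintillation-counted; duplicate to quadruplicate, 2–10 independent experiments.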

[12] = molecular target: T3, Neuronal acetylcholine receptor; alpha4/beta2; test: Displacement of [3H]nicotine from alpha4beta2 nAChR expressed in human SH-EP1 clonal cell membranes after 2 to 3 hrs by liquid scintillation counting analysis
[13] = molecular target: T5, Neuronal acetylcholine receptor; alpha4/beta2; test: Displacement of [3H]nicotine from alpha4beta2 nAChR in Sprague-Dawley rat brain membrane fraction after 2 to 3 hrs by liquid scintillation counting analysis; format: cell membranes
[14] = molecular target: T2, Nicotinic acetylcholine receptor alpha1/beta1/epsilon/delta (Mus musculus); test: Agonist activity at mouse alpha1beta1epsilondelta nAChR expressed in Xenopus laevis oocytes at 10 uM incubated for 8 secs followed by compound washout for 241 secs by Two-electrode voltage clamp assay; format: cell-based; method in brief: as §1
[15] = molecular target: T1, Neuronal acetylcholine receptor; alpha3/beta4 (Homo sapiens); test: Antagonist activity at human alpha3beta4 nAChR expressed in Xenopus laevis oocytes assessed as inhibition of acetylcholine-induced effect at 10 uM incubated for 8 secs followed by compound washout for 241 secs by Two-electrode voltage clamp assay; format: cell-based
Method in brief: (§2)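 Oocytes injected with 50 nl of 5–20 ng subunit cRNA and recorded 1–7 days later. Two-electrode voltage clamp at −60 mV, with perfusion at 4 ml/min in Ringer's solution (pH 7.2, 1 µM atropine). Each recording ran two ACh controls, then compound co-applied with ACh, then a follow-up ACh control. Applications lasted 8 s with a 241 s washout. Control ACh was 100 µM for α3β4 and 30 µM for α4β2.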

[16] = molecular target: T3, Neuronal acetylcholine receptor; alpha4/beta2; test: Antagonist activity at human alpha4beta2 nAChR expressed in Xenopus laevis oocytes assessed as inhibition of acetylcholine-induced effect at 10 uM incubated for 8 secs followed by compound washout for 241 secs by Two-electrode voltage clamp assay; format: cell-based; method in brief: as §2
[17] = molecular target: Neuronal acetylcholine receptor subunit alpha-7 (Homo sapiens) (UniProt P36544); test: Partial agonist activity at human alpha7 nAChR expressed in Xenopus laevis oocytes at 10 uM incubated for 12 secs followed by compound washout for 181 secs by Two-electrode voltage clamp assay; format: cell-based
Method in brief: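 α7-expressing oocytes injected with 50 nl of 5–20 ng cRNA and recorded 1–7 days later. Clamped at −60 mV and perfused at 2 ml/min with Ringer's solution (pH 7.2, 1 µM atropine). Two 60 µM ACh control applications, then a compound application, then a follow-up ACh control. Applications lasted 12 s with a 181 s washout.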

[18] = molecular target: T1, Neuronal acetylcholine receptor; alpha3/beta4 (Homo sapiens); test: Partial agonist activity at human alpha3beta4 nAChR expressed in Xenopus laevis oocytes at 10 uM incubated for 8 secs followed by compound washout for 241 secs by Two-electrode voltage clamp assay; format: cell-based
Method in brief: (§3)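 Oocytes injected with 50 nl of 5–20 ng subunit cRNA and recorded 1–7 days later. Two-electrode voltage clamp at −60 mV, with perfusion at 4 ml/min in Ringer's solution (pH 7.2, 1 µM atropine). Two initial ACh control applications, then a compound application, then a follow-up ACh control. Applications lasted 8 s with a 241 s washout. Control ACh was 100 µM for α3β4 and 30 µM for α4β2.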

[19] = molecular target: T3, Neuronal acetylcholine receptor; alpha4/beta2; test: Partial agonist activity at human alpha4beta2 nAChR expressed in Xenopus laevis oocytes at 10 uM incubated for 8 secs followed by compound washout for 241 secs by Two-electrode voltage clamp assay; format: cell-based; method in brief: as §3
[20] = molecular target: Neuronal acetylcholine receptor subunit alpha-7 (Homo sapiens) (UniProt P36544); test: Antagonist activity at human alpha7 nAChR expressed in Xenopus laevis oocytes assessed as inhibition of acetylcholine-induced effect at 10 uM incubated for 12 secs followed by compound washout for 181 secs by Two-electrode voltage clamp assay; format: cell-based
Method in brief: (§4)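 Oocytes clamped at −60 mV, perfused with Ringer's plus 1 µM atropine, pH 7.2. After two control ACh applications, the compound was co-applied with control ACh (60 µM for α7, 30 µM for α1β1εδ), followed by one further ACh control to gauge rundown. α7 used 2 ml/min perfusion; muscle subtype used 4 ml/min.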

[21] = Binding affinity to (alpha1)2beta1gammadelta nAChR (unknown origin); set-up: species or system Homo sapiens
[22] = molecular target: T2, Nicotinic acetylcholine receptor alpha1/beta1/epsilon/delta (Mus musculus); test: Antagonist activity at mouse alpha1beta1epsilondelta nAChR expressed in Xenopus laevis oocytes assessed as inhibition of acetylcholine-induced effect at 10 uM incubated for 8 secs followed by compound washout for 241 secs by Two-electrode voltage clamp assay; format: cell-based; method in brief: as §4
[23] = molecular target: T3, Neuronal acetylcholine receptor; alpha4/beta2; test: Agonist activity at human alpha4beta2 nAChR expressed in Xenopus laevis oocytes at 10 uM incubated for 8 secs followed by compound washout for 241 secs by Two-electrode voltage clamp assay; format: cell-based; method in brief: as §1

Chain of Neuronal acetylcholine receptor subunit alpha-7 (Homo sapiens) (P36544 whole entry, the tested form may be a part): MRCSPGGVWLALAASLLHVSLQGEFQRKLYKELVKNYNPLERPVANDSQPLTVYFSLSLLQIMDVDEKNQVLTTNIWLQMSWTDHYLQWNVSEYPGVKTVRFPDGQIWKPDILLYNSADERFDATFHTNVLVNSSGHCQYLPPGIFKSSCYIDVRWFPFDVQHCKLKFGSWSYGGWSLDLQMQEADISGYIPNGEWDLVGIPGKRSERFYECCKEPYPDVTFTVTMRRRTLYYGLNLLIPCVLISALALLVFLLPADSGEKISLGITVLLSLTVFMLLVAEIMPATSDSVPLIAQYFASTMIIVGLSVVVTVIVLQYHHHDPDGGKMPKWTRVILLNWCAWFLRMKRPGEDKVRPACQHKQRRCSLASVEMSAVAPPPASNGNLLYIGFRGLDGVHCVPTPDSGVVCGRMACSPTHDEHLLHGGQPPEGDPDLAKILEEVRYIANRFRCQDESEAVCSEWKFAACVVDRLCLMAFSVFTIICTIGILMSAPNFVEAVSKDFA
T4 sequence (Q05941 whole entry): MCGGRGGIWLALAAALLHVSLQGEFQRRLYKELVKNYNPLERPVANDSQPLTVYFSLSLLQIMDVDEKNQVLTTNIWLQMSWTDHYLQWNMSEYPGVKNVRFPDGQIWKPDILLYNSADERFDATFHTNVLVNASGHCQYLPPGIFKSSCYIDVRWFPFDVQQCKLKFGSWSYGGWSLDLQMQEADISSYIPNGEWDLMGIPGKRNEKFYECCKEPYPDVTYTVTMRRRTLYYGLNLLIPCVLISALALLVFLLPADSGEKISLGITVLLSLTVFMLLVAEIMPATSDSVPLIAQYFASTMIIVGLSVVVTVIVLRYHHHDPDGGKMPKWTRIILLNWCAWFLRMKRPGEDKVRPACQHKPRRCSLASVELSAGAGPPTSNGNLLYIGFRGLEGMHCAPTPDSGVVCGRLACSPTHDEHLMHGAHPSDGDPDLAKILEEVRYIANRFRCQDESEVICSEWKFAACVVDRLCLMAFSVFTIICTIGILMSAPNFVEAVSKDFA
T3 sequence (P17787 whole entry): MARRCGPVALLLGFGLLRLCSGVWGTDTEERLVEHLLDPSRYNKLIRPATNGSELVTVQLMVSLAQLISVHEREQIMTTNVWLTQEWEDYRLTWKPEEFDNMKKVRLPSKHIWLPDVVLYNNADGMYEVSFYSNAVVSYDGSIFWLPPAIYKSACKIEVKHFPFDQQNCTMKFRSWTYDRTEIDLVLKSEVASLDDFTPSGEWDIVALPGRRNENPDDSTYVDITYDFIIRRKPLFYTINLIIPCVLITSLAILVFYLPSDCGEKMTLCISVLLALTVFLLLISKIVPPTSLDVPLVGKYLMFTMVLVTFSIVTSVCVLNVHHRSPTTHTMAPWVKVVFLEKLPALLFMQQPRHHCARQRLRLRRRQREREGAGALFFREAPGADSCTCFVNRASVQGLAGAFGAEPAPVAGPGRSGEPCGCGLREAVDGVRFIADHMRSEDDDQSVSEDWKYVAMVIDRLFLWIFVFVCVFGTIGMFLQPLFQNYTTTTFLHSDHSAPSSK
T3 sequence (P43681 whole entry): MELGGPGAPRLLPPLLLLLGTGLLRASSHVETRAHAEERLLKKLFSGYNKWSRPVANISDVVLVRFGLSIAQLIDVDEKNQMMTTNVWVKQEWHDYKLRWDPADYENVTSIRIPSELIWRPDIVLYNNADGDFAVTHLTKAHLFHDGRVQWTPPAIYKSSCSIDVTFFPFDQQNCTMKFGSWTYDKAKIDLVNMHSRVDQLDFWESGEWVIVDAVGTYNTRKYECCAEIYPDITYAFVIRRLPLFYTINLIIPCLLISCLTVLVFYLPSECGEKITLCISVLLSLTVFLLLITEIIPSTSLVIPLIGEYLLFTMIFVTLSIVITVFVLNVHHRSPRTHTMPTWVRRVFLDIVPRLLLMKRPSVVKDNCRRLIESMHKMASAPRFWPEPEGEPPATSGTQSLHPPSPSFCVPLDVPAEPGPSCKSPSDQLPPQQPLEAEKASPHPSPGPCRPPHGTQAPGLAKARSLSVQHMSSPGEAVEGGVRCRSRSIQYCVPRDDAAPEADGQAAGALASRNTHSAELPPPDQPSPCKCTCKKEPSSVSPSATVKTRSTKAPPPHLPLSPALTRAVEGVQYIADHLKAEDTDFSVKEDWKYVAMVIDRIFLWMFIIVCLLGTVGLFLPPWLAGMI
T5 sequence (P09483 whole entry): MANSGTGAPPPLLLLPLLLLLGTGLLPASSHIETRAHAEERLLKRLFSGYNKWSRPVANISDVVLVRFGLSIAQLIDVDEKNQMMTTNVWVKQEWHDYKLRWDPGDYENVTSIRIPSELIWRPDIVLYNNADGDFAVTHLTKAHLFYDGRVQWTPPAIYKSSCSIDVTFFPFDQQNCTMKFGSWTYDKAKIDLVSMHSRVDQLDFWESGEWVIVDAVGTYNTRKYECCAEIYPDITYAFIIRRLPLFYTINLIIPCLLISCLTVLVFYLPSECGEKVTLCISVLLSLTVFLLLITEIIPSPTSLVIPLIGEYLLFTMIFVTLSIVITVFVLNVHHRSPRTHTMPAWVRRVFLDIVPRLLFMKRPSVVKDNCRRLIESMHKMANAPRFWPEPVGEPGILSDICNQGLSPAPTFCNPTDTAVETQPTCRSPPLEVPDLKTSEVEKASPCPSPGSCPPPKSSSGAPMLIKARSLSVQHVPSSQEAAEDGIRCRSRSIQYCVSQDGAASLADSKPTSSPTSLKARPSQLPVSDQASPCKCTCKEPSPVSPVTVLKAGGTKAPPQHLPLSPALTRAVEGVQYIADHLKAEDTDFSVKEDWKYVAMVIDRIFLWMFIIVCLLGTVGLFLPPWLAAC
T5 sequence (P12390 whole entry): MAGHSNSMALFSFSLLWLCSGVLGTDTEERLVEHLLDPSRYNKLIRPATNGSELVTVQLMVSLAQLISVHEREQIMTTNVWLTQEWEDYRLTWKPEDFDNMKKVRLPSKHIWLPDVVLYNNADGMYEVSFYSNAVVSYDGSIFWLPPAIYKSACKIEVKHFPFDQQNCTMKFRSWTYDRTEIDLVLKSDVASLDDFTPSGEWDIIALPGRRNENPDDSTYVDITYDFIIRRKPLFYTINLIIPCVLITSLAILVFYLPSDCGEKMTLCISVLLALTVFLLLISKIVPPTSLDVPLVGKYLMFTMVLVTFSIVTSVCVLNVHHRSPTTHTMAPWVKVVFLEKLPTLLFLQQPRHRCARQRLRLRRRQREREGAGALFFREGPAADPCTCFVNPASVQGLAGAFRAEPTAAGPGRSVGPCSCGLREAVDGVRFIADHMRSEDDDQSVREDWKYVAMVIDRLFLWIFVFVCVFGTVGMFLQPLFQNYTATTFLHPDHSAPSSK

SMILES	Activity [5]	Ki [7] [nM]	Ki [8] [nM]	Ki [9] [nM]	Ki [10] [nM]	Ki [11] [nM]	Ki [12] [nM]	Ki [13] [nM]	also measured
C1NCC2CNCC1C2	Active	> 1000	> 1000	> 1000	600				Activity [1]: Active; Activity [2]: Active; Activity [3]: Active; Activity [4]: Active; Activity [6]: Active
CCC(=O)N1C[C@@H]2CNC[C@@H](C2)C1	Active	> 1000	> 2000	329	4.5	795	10.4	12.2	Activity [6]: Active
O=C(c1ccco1)N1C[C@@H]2CNC[C@@H](C2)C1		> 10000		2240	21.4	15000	9.9	31	
O=C(C1CCCC1)N1C[C@@H]2CNC[C@@H](C2)C1	inactive				10.8	211	20.2	26.6	Activity [14]: inactive; Activity [6]: Active
O=C(c1ccc(-c2ccccc2)cc1)N1C[C@@H]2CNC[C@@H](C2)C1				1090	39.9				Activity [15]: Active; Activity [16]: Active; Activity [17]: Active; Activity [18]: Active; Activity [19]: Active; Activity [20]: Active
CC(C)C(=O)N1C[C@@H]2CNC[C@@H](C2)C1			> 5000	828	50.3	645	44.4	102	
CC(=O)N1C[C@@H]2CNC[C@@H](C2)C1	Active		636	664	5.6	3280	20.2	18.7	Activity [14]: inactive; Activity [6]: Active
CN1C[C@@H]2C[C@H](C1)C1CCCC(=O)N1C2 (stereo not given in full)									Ki [21]: > 50000 nM
O=C(c1ccccc1[N+](=O)[O-])N1C[C@@H]2CNC[C@@H](C2)C1		> 10000	> 10000	> 10000	> 10000				
O=C(c1cccnc1)N1C[C@@H]2CNC[C@@H](C2)C1		> 10000	> 10000	> 10000	455				
O=C(CC1CCCC1)N1C[C@@H]2CNC[C@@H](C2)C1	inactive				43.5				Activity [22]: Active; Activity [20]: Active
O=C(C1CCCCC1)N1C[C@@H]2CNC[C@@H](C2)C1		> 10000	> 10000	> 5000	> 5000				
N#Cc1ccc(C(=O)N2C[C@@H]3CNC[C@@H](C3)C2)cc1		> 5000	> 10000	> 10000	20.7				
O=C(c1cncc(Br)c1)N1C[C@@H]2CNC[C@@H](C2)C1		> 10000	> 10000	> 5000	292				
COc1ccc(C(=O)N2C[C@@H]3CNC[C@@H](C3)C2)c(OC)c1		> 10000	> 5000	> 5000	> 1000				
O=C1CCCC2[C@H]3CNC[C@H](C3)CN12 (stereo not given in full)									Ki [21]: 19000 nM
CCCC(=O)N1C[C@@H]2CNC[C@@H](C2)C1	Active	> 5000	> 1000	266	3.6	230	2.9	8.1	Activity [23]: Active; Activity [14]: inactive; Activity [6]: Active
O=C(c1cccs1)N1C[C@@H]2CNC[C@@H](C2)C1		> 10000	> 10000	> 10000	17.6				
